Measurements collected from several papers.
Each line is one published result; the experiments were not run side by side.
CYP1A2: Cytochrome P450 1A2 (CYP1A2, Homo sapiens, UniProt P05177)
CHRM1: Muscarinic acetylcholine receptor M1 (CHRM1, Homo sapiens, UniProt P11229)
ALDH2: Aldehyde dehydrogenase, mitochondrial (ALDH2, Homo sapiens, UniProt P05091)
CYP3A4: Cytochrome P450 3A4 (CYP3A4, Homo sapiens, UniProt P08684)
HDAC11: Histone deacetylase 11 (HDAC11, Homo sapiens, UniProt Q96DB2)

Compound | target | assay | system | conditions | IC50
Cc1ccc(OCC(=O)N[C@@H](Cc2c[nH]c3ccccc23)C(=O)OC(C)C)cc1 | CYP1A2 | enzyme activity, inhibitor | human, liver microsomes | 30 min | > 50 µM
O=C(CCNC(=O)CNC(=O)CC(c1ccccc1)(c1ccccc1)c1ccccc1)NC[C@H]1CCCN(Cc2ccc(F)cc2)C1 | CHRM1 | ligand displacement, radioligand | – | cell membranes | 13.9 µM
O=C1Nc2ccccc2/C1=C\c1cc(F)c(O)c(F)c1 | ALDH2 | enzyme activity, inhibitor, fluorescence | – | – | 0.9 µM
CC(C)(C)S(=O)(=O)c1cc2c(Nc3ccc4scnc4c3)ncnc2cc1OCCOP(=O)(O)O | CYP3A4 | enzyme activity, inhibitor | human, liver microsomes | 5 min, pH 7.4, testosterone probe | 49 µM
Cn1ccc(-c2ccc(-c3cc(C(=O)O)cc4cc(-c5ccc(C(F)(F)F)cc5)ccc34)cc2)n1 | CYP3A4 | enzyme activity, inhibitor | – | – | 10.8 µM
COc1ccc(N(Cc2csc(-c3ccc(C)cc3)n2)C(=O)CCCCCC(=O)NO)cc1 | HDAC11 | enzyme activity, inhibitor | – | – | > 10 µM
OCc1ccc(-c2nn(Cc3ccccc3)c3ccccc23)o1 | CYP1A2 | enzyme activity, inhibitor | human, liver microsomes | – | 0.9 µM
CC(C)C[C@H](NC(=O)[C@@H](NC(=O)N[C@@H](Cc1ccccc1)C(=O)O)[C@@H]1CCN=C(N)N1)C(=O)N[C@H](C=O)Cc1ccccc1 | Chymase (CMA1, Homo sapiens, UniProt P23946) | enzyme activity, inhibitor | – | – | 0.00777 µM
COc1ccc(N(Cc2csc(-c3ccccc3)n2)C(=O)CCCCCC(=O)NO)cc1 | HDAC11 | enzyme activity, inhibitor | – | – | > 10 µM
Cc1cc2c(cc1C)N[C@H](c1ccccc1)[C@@H](O)C(=O)N2 | Tyrosine-protein kinase JAK1 (JAK1, Homo sapiens, UniProt P23458) | enzyme activity, inhibitor, ELISA | – | – | 0.804 µM
CN(C)C(=O)c1cc2cnc(Nc3ccc(-c4ccc5c(=O)cc(N6CCOCC6)oc5c4)cc3)nc2n1C1CCCC1 | CYP1A2 | enzyme activity, inhibitor, fluorescence | – | pH 8 | > 100 µM
CCc1oc2cc(F)c(F)cc2c1C(=O)c1cc(Br)c(O)c(Br)c1 | Solute carrier organic anion transporter family member 1B1 (SLCO1B1, Homo sapiens, UniProt Q9Y6L6) | transporter uptake, inhibitor, radiometric | – | oocytes | 7.34 µM
COc1nc2ccc(Br)cc2cc1[C@@H](c1ccccc1)[C@@](O)(CCN(C)C)c1cccc2ccccc12 | ALDH2 | enzyme activity, inhibitor, fluorescence | – | – | < 10 µM
O=C(CCNC(=O)CNC(=O)CC(c1ccccc1)(c1ccccc1)c1ccccc1)NC[C@@H]1CCCN(Cc2cccnc2F)C1 | CHRM1 | ligand displacement, radioligand | – | cell membranes | > 30 µM
CC(C)N(CCC(=O)c1ccc2ccccc2c1)Cc1ccccc1 | ALDH2 | enzyme activity, inhibitor, fluorescence | – | – | < 10 µM
N=C(N)c1ccc2cc(OC(=O)c3ccc(N=C(N)N)cc3)ccc2c1 | Coagulation factor XII (F12, Homo sapiens, UniProt P00748) | enzyme activity, inhibitor | – | – | 0.0326 µM
Cc1cccc2c1NC(=O)/C2=C/c1cc(Cl)c(O)c(Cl)c1 | ALDH2 | enzyme activity, inhibitor, fluorescence | – | – | 12.7 µM
CCCN(CCC)S(=O)(=O)c1ccc(C(=O)O)cc1 | Taste receptor type 2 member 14 (TAS2R14, Homo sapiens, UniProt Q9NYV8, S265A) | inositol phosphate, antagonist, TR-FRET | – | – | 1000 µM
